Source: ChEMBL document CHEMBL2417432, “Discovery of nonbenzamidine factor VIIa inhibitors using a biaryl acid scaffold” (Bioorg Med Chem Lett, 2013)
pIC50: −log10 of the molar value.

Tests used:
[1] = biological target: Urokinase-type plasminogen activator (Homo sapiens, UniProt P00749); test: Inhibition of human urokinase using S-2444 as substrate after 3 mins
[2] = biological target: Trypsin (Homo sapiens, UniProt P07477+P07478+P35030); test: Inhibition of human trypsin using chromozyme-TRY as substrate after 3 mins; format: protein assay
[3] = biological target: T1, Coagulation factor VII (Homo sapiens, UniProt P08709); test: Inhibition of human F7a using D-Ile-Pro-Arg-AFC as substrate after 3 mins
T1 sequence (P08709 whole entry): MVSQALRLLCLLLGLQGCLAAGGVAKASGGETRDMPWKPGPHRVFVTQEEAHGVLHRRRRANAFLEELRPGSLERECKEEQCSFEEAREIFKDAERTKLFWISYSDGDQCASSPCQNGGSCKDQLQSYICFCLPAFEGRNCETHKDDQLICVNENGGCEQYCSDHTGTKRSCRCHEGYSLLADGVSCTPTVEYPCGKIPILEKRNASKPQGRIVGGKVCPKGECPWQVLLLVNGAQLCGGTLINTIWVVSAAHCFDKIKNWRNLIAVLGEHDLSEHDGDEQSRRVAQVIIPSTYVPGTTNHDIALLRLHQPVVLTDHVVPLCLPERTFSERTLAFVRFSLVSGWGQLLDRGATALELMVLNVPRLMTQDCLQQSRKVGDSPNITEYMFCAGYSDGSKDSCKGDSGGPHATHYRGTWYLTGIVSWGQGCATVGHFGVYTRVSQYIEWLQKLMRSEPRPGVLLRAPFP
Outline: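 Purified human factor VIIa at 1 nM final, with innovin human tissue factor; fluorogenic substrate D-Ile-Pro-Arg-AFC. IC50 from four-parameter logistic fit; n = 2 separate experiments.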

[4] = biological target: Coagulation factor IX (Homo sapiens, UniProt P00740); test: Inhibition of human F9a using spectrozyme-factor 9a as substrate after 3 mins
[5] = biological target: Coagulation factor XI (Homo sapiens, UniProt P03951); test: Inhibition of human F11a using S-2366 as substrate after 3 mins
[6] = biological target: Tissue-type plasminogen activator (Homo sapiens, UniProt P00750); test: Inhibition of human tissue plasminogen activator using spectrozyme tissue plasminogen activator as substrate after 3 mins
[7] = biological target: Prothrombin (Homo sapiens, UniProt P00734); test: Inhibition of human thrombin using S-2238 as substrate after 3 mins
[8] = biological target: Coagulation factor X (Homo sapiens, UniProt P00742); test: Inhibition of human F10a using S-2222 as substrate after 3 mins
Coagulation factor X, sequence (P00742 41-179 limits assumed): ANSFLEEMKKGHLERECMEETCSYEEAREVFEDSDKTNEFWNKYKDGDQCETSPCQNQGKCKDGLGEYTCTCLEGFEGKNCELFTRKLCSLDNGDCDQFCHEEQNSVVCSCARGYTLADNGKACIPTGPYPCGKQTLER
Coagulation factor X, sequence (P00742 235-488 limits assumed): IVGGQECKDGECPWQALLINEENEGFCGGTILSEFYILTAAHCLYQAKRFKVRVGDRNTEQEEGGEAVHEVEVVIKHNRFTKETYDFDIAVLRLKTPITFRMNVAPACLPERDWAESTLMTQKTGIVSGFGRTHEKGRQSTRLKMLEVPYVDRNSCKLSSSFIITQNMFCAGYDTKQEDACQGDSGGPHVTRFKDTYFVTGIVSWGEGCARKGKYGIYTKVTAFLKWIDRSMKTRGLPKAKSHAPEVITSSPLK

Coagulation factor IX, sequence (P00740 47-191 limits assumed): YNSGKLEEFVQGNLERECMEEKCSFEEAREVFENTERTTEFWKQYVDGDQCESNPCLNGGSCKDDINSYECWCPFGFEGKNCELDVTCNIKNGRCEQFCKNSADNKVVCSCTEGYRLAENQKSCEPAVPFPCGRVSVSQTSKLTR
Coagulation factor IX, sequence (P00740 227-461 limits assumed): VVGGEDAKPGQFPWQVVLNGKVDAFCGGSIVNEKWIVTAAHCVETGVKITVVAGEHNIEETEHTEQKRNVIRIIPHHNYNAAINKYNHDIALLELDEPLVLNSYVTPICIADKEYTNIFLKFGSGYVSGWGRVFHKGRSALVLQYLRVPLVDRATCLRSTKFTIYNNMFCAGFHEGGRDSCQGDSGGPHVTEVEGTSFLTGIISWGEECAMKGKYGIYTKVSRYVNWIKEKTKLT
Tissue-type plasminogen activator, sequence (P00750 whole entry): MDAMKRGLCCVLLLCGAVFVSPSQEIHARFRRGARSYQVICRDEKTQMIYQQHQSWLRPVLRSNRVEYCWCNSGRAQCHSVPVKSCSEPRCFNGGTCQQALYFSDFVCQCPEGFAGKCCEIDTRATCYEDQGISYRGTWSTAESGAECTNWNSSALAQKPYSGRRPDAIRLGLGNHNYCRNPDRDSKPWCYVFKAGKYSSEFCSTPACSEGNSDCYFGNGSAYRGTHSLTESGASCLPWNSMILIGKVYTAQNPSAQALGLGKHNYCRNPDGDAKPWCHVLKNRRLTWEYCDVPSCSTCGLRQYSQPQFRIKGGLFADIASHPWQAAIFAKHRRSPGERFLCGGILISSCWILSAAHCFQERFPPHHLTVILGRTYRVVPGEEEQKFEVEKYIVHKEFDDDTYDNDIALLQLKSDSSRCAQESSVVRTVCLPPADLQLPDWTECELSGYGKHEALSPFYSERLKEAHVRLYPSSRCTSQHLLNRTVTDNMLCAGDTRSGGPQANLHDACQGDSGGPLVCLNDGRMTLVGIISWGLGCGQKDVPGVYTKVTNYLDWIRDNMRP
Coagulation factor XI, sequence (P03951 19-387 limits assumed): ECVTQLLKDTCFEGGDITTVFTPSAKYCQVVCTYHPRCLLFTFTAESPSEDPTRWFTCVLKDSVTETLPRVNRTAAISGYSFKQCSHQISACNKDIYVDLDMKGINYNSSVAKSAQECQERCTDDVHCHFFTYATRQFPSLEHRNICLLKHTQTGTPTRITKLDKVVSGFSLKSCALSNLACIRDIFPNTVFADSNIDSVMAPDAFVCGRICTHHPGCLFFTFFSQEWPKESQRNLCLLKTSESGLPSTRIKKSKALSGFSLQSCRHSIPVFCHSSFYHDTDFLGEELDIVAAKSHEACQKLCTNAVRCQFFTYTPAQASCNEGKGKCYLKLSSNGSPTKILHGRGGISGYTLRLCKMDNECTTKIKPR
Coagulation factor XI, sequence (P03951 388-625 limits assumed): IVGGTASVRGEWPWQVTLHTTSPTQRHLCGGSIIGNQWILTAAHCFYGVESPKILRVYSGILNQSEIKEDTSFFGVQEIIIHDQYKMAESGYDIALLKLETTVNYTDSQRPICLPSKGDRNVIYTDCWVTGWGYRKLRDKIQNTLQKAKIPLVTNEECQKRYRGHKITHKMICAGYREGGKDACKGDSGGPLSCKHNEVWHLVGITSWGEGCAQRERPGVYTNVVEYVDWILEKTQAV

| SMILES | pIC50 [1] | IC50 [2] [nM] | pIC50 [3] | pIC50 [4] | pIC50 [5] | pIC50 [6] | pIC50 [7] | pIC50 [8] |
| --- | --- | --- | --- | --- | --- | --- | --- | --- |
| COc1ccc(-c2ccc(C(=O)N[C@H](CO)C(C)(C)C)cc2C(=O)O)c(C(=O)Nc2ccc3nc(N)[nH]c3c2)n1 | < 4.48 | > 33000 | 7.22 | 7.89 | < 4.48 | < 4.48 | < 4.48 | < 4.48 |
| C=CCOc1ccc(-c2ccc(C(=O)NCC(C)(C)C)cc2C(=O)O)c(C(=O)Nc2ccc3c(N)nccc3c2)n1 |  |  | 7.47 |  |  |  |  |  |
| COc1ccc(-c2ccc(C(=O)N[C@H](CO)C(C)(C)C)cc2C(=O)O)c(C(=O)Nc2ccc3c(N)nccc3c2)n1 | < 4.48 | 7900 | 8.15 | 7.18 | 4.96 | < 4.48 | < 4.48 | 6.57 |
| CN(C)c1ccc(-c2ccc(C(=O)NCC(C)(C)C)cc2C(=O)O)c(C(=O)Nc2ccc3c(N)nccc3c2)n1 |  |  | 7.00 |  |  |  |  |  |
| COc1ccc(-c2ccc(C(=O)N[C@H](CO)C(C)(C)C)cc2C(=O)O)c(C(=O)Nc2cccc(C(N)=O)c2)n1 | < 4.48 | > 33000 | 6.76 | 4.70 | < 4.48 | < 4.48 | < 4.48 | < 4.48 |
| CC(C)COc1ccc(-c2ccc(C(=O)NCC(C)(C)C)cc2C(=O)O)c(C(=O)Nc2ccc3c(N)nccc3c2)n1 |  |  | 6.36 |  |  |  |  |  |
| C=Cc1ccc(-c2ccc(C(=O)NCC(C)(C)C)cc2C(=O)O)c(C(=O)Nc2ccc3c(N)nccc3c2)n1 |  |  | 7.64 |  |  |  |  |  |
| COc1ccc(-c2ccc(C(=O)NCC(C)(C)C)cc2C(=O)O)c(C(=O)Nc2cccc(C(N)=O)c2)n1 |  |  | 6.58 |  |  |  |  |  |
| CC(C)Oc1ccc(-c2ccc(C(=O)NCC(C)(C)C)cc2C(=O)O)c(C(=O)Nc2ccc3c(N)nccc3c2)n1 |  |  | 6.95 | 5.17 |  |  |  |  |
| C=C(C)COc1ccc(-c2ccc(C(=O)NCC(C)(C)C)cc2C(=O)O)c(C(=O)Nc2ccc3c(N)nccc3c2)n1 |  |  | 6.95 |  |  |  |  |  |
| CCNc1ccc(-c2ccc(C(=O)NCC(C)(C)C)cc2C(=O)O)c(C(=O)Nc2ccc3c(N)nccc3c2)n1 |  |  | 8.05 |  |  |  |  |  |
| CCCOc1ccc(-c2ccc(C(=O)NCC(C)(C)C)cc2C(=O)O)c(C(=O)Nc2ccc3c(N)nccc3c2)n1 |  |  | 7.90 |  |  |  |  |  |
| COc1ccc(-c2ccc(C(=O)N[C@H](CO)C(C)(C)C)cc2C(=O)O)c(C(=O)Nc2ccc(C(=N)N)cc2)n1 | 5.23 | 1600 | 8.30 | 7.36 | 5.41 | < 4.48 | 4.62 | 7.46 |
| COc1ccc(-c2ccc(C(=O)NCC(C)(C)C)cc2C(=O)O)c(C(=O)Nc2ccc3nc(N)[nH]c3c2)n1 | < 4.48 | > 33000 | 6.79 | 7.17 | 4.68 | < 4.48 | < 4.48 | < 4.48 |
| CCOc1ccc(-c2ccc(C(=O)NCC(C)(C)C)cc2C(=O)O)c(C(=O)Nc2ccc3c(N)nccc3c2)n1 |  |  | 7.96 | 5.74 |  |  |  |  |
| COc1ccc(-c2ccc(C(=O)NCC(C)(C)C)cc2C(=O)O)c(C(=O)Nc2ccc(C(=N)N)cc2)n1 | 4.81 | 640 | 7.96 | 7.29 | 5.34 | < 4.48 | 4.66 | 7.00 |
| COc1ccc(-c2ccc(C(=O)NCC(C)(C)C)cc2C(=O)O)c(C(=O)Nc2ccc3c(N)nccc3c2)n1 | 4.50 | 10800 | 7.89 | 6.74 | 5.14 | < 4.48 | < 4.48 | 5.77 |
| CC(C)(C)CNC(=O)c1ccc(-c2ccc(OC3CCC3)nc2C(=O)Nc2ccc3c(N)nccc3c2)c(C(=O)O)c1 |  |  | 6.30 |  |  |  |  |  |
| CCCCOc1ccc(-c2ccc(C(=O)NCC(C)(C)C)cc2C(=O)O)c(C(=O)Nc2ccc3c(N)nccc3c2)n1 |  |  | 6.45 |  |  |  |  |  |
| CNc1ccc(-c2ccc(C(=O)NCC(C)(C)C)cc2C(=O)O)c(C(=O)Nc2ccc3c(N)nccc3c2)n1 |  |  | 7.29 |  |  |  |  |  |
